Assay results published in ChEMBL document CHEMBL1144884, “Synthesis, activity, and molecular modeling studies of novel human aldose reductase inhibitors based on a marine natural product” (J Med Chem, 2003).
pIC50: −log10 of the molar value.

Columns and labels:
[1] = Inhibitory activity on sorbital accumulation in human retinal cells was determined; format: functional, cell-based
Procedure, shortened: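 ARPE-19 human retinal cells grown in MEM with 0.5% fetal calf serum plus 50 mM glucose. Compounds added in DMSO, then 16 h at 37 °C under 5% CO2. Cells lysed with 8% perchloric acid and neutralised with KOH. Sorbitol measured by colorimetric kit. IC50 taken as the concentration halving sorbitol accumulation; mean of three experiments.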

[2] = target: T1, Aldo-keto reductase family 1 member B1 (Homo sapiens, UniProt P15121); test: (§1) In vitro inhibitory activity against recombinant human aldose reductase (ALR2) was determined
[3] = target: T1, Aldo-keto reductase family 1 member B1; test: In vitro inhibition of recombinant human aldose reductase (ALR2)
Procedure, shortened: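 Recombinant human ALR2 expressed in baculovirus-infected Sf9 cells, purified by dye-affinity chromatography. Assay at 37 °C: 100 mM sodium phosphate pH 6.2, 400 mM ammonium sulfate, 5 mU/mL enzyme, 0.1 mM NADPH. DMSO-dissolved compound preincubated 5 min, then 10 mM glyceraldehyde added; A340 decrease followed 6 min.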

[4] = target: T1, Aldo-keto reductase family 1 member B1; test: as §1; remark: listed apart in the source
Procedure, shortened: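 Recombinant hALR2 expressed in baculovirus-infected Sf9 cells, purified by affinity chromatography. Run at 37 °C in 100 mM sodium phosphate pH 6.2, 400 mM ammonium sulfate, 5 mU/mL enzyme, 0.1 mM NADPH. Compounds in DMSO preincubated 5 min. Started with 10 mM glyceraldehyde; A340 decrease read over 6 min.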

Row | inhibition [3] | Structure (SMILES) | pIC50 [1] | pIC50 [2] | further results
1 | – | Oc1c(Oc2cc(Br)c(Br)c(Br)c2O)cc(Br)c(Br)c1Br | 6.00 | 5.24 | –
2 | – | Nc1c(Oc2cc(Br)c(Br)c(Br)c2O)cc(Br)c(Br)c1Br | 5.22 | 5.05 | –
3 | – | Oc1c(Oc2c(O)c(Br)c(Br)c(Br)c2Br)cc(Br)c(Br)c1Br | 5.15 | 5.26 | –
4 | 0% | CC(=O)Oc1c(Br)cc(Br)cc1Oc1c(Br)c(Br)c(Br)c(Br)c1OC(C)=O | – | – | –
5 | 46% | Oc1cc(Br)c(Br)cc1Oc1cc(Br)c(Br)cc1O | – | – | –
6 | 0% | COC(=O)COc1c(Br)cc(Br)cc1Oc1c(Br)c(Br)c(Br)c(Br)c1OCC(=O)OC | – | – | –
7 | 18% | Oc1c(Nc2cc(Br)c(Br)c(Br)c2O)cc(Br)c(Br)c1Br | – | – | –
8 | – | Oc1c(Br)cc(Br)cc1Oc1c(O)c(Br)c(Br)c(Br)c1Br | 5.52 | – | pIC50 [4]: 5.19
9 | – | Oc1c(Br)cc(Oc2cc(Br)c(Br)c(Br)c2O)c(O)c1Br | 5.10 | 5.36 | –
10 | – | Oc1c(Oc2cc(Br)c(Br)c(Br)c2O)cc(F)c(Br)c1Br | 4.96 | 5.49 | –
11 | – | COc1ccc2c(C(=S)N(C)CC(=O)O)cccc2c1C(F)(F)F [TOLRESTAT] | 7.70 | – | –
12 | 0% | COc1c(Nc2cc(Br)c(Br)c(Br)c2OC)cc(Br)c(Br)c1Br | – | – | –
13 | 32% | Oc1ccc(Br)cc1Oc1cc(Br)ccc1O | – | – | –
14 | – | O=C(O)COc1c(Br)cc(Br)cc1Oc1c(Br)c(Br)c(Br)c(Br)c1OCC(=O)O | – | 4.60 | –
15 | – | O=C1NC(=O)[C@@]2(CCOc3ccc(F)cc32)N1 [SORBINIL] | 5.40 | – | –
16 | 38% | Oc1cc(Br)c(O)c(Oc2c(O)c(Br)c(Br)c(Br)c2Br)c1 | – | – | –
17 | 0% | COc1cc(Br)c(Br)cc1Oc1cc(Br)c(Br)cc1OC | – | – | –
18 | 0% | COc1c(Br)c(Br)c(Br)c(Br)c1Oc1cc(O)cc(Br)c1O | – | – | –
19 | – | Oc1c(Oc2cc(Cl)c(Cl)c(Cl)c2O)cc(Cl)c(Cl)c1Cl | 6.62 | 5.49 | –

Row | Structure (SMILES) | inhibition [3] | pIC50 [1] | pIC50 [2] | further results
20 | Oc1cc(Br)c(Br)c(Br)c1Oc1cc(Br)cc(Br)c1O | 0% | – | – | –
21 | COc1c(Br)cc(Br)cc1Oc1c(Br)c(Br)c(Br)c(Br)c1OC | 0% | – | – | –
22 | COc1cc(Br)c(Br)c(Br)c1Oc1cc(Br)cc(Br)c1OC | 0% | – | – | –
23 | Oc1c(Br)cc(Br)cc1Oc1c(Br)cc(Br)c(Br)c1O | 25% | – | – | –
